Molecules are shown by their SMILES. Calls of active or inactive are those of the source. The calls are words filed in the database; no cut-off is given here.

inhibition, Activity and regenerated tissue length data for four compounds are collected here from ChEMBL document CHEMBL1221183, “Chemical modulation of receptor signaling inhibits regenerative angiogenesis in adult zebrafish” (Nat Chem Biol, 2006).

In experiment [1] the target is Vascular endothelial growth factor receptor 2 (Danio rerio) (UniProt Q5GIT4). The experiment is described as follows: Inhibition of VEGFR2-mediated regenerative angiogenesis in adult zebrafish tail fin vessel at 100 to 500 nM after 3 days by microscopy. A digest of the protocol:
(§1)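 Adult fins cut at mid-fin level; fish kept in fish water with inhibitor (DMSO stock, final DMSO <0.1%) at 31-33 °C, up to six fish per liter, for 3 dpa. Tg(fli1:EGFP)y1 endothelial signal imaged by fluorescence microscopy, with perfusion shown by intracardiac angiography in the same fish.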

Experiment [2] shares this target. The experiment is described as follows: Inhibition of VEGFR2-mediated regenerative angiogenesis in adult zebrafish tail fin vessel at 500 to 1000 nM after 3 days by microscopy.
Experiment [3] shares this target. The experiment in a line: Mild inhibition of VEGFR2-mediated regenerative angiogenesis in adult zebrafish tail fin vessel at 100 to 500 nM after 3 days by microscopy. A digest of the protocol: as §1
Experiment [4] has the same target. The experiment is described as follows: Effect on VEGFR2-mediated axonal outgrowth in adult zebrafish tail fin at 500 nM after 5 days by zn-12 staining-based immunohistochemistry. A digest of the protocol:
(§2)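 Fins fixed overnight at 4 °C in Dent's fixative, dehydrated in a methanol series, re-fixed in 4% paraformaldehyde for 2-24 h, then permeabilized in acetone at -20 °C for 20 min and blocked 1 h at 37 °C. Primary antibody zn-12, zns-5 or B-4 (smooth muscle actin) at 1:50-1:200 overnight at 4 °C; Cy2/Cy3 secondary at 1:200.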

The target is the same in experiment [5]. The experiment is described as follows: Inhibition of VEGFR2-mediated regenerative angiogenesis in adult zebrafish tail fin proximal vessel at 500 nM treated for 3 days post 5 days of amputation period measured on day 8 by angiography. A digest of the protocol: (§3)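 Amputated adult Tg(fli1:EGFP)y1 fins recovered at 31-33 °C in fish water or 500 nM inhibitor (final DMSO <0.1%); in washout runs the drug was removed at 3 dpa. The same fish were imaged over several days.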

The target is the same in experiment [6]. The experiment in a line: Inhibition of VEGFR2-mediated regenerative angiogenesis in adult zebrafish tail fin distal vessel at 500 nM treated for 3 days post 5 days of amputation period measured on day 8 by angiography. A digest of the protocol:
as §3

For experiment [7] the target is unchanged. The experiment is described as follows: Inhibition of VEGFR2-mediated regenerative angiogenesis in adult zebrafish tail fin assessed disruption of actin filament at 500 nM after 14 days by immunohistochemistry.
For experiment [8] the target is unchanged. The experiment is described as follows: Inhibition of VEGFR2-mediated shh mRNA expression in adult zebrafish tail fin at 500 nM measured on day 2 post treatment by in-situ hybridization assay.
For experiment [9] the target is unchanged. The experiment in a line: Inhibition of VEGFR2-mediated regenerative angiogenesis in adult zebrafish tail fin assessed as decrease in tissue regeneration at 500 nM after 5 days by angiography. It counts as tissue-based. A digest of the protocol: as §3
For experiment [10] the target is unchanged. The experiment in a line: Inhibition of VEGFR2-mediated msxb mRNA expression in adult zebrafish tail fin at 500 nM measured on day 2 post treatment by in-situ hybridization assay.
Experiment [11] has the same target. The experiment is described as follows: Inhibition of VEGFR2-mediated VEGFA mRNA expression in adult zebrafish tail fin at 500 nM after 1.5 days by in-situ hybridization assay.
The target is the same in experiment [12]. The experiment in a line: Inhibition of VEGFR2-mediated regenerative angiogenesis in adult zebrafish tail fin assessed as amount of tissue regeneration at 500 nM measured on day 7 post treatment by angiography. It counts as tissue-based. A digest of the protocol:
as §3

For experiment [13] the target is unchanged. The experiment is described as follows: Partial inhibition of VEGFR2-mediated regenerative angiogenesis in adult zebrafish tail fin vessel at 100 nM after 3 days by microscopy. A digest of the protocol: as §1
The target is the same in experiment [14]. The experiment in a line: Inhibition of VEGFR2-mediated regenerative angiogenesis in adult zebrafish tail fin assessed disruption of actin filament at 500 nM measured after 1 week or recovery post amputation by immunohistochemistry.
The target is the same in experiment [15]. The experiment in a line: Inhibition of VEGFR2-mediated regenerative angiogenesis in adult zebrafish tail fin proximal vessel at 500 nM treated for 3 days post 5 days of amputation period measured on day 5 by angiography. A digest of the protocol:
as §3

For experiment [16] the target is unchanged. The experiment in a line: Inhibition of VEGFR2-mediated regenerative angiogenesis in adult zebrafish tail fin distal vessel at 500 nM treated for 3 days post 5 days of amputation period measured on day 5 by angiography. A digest of the protocol: as §3
For experiment [17], the species on record is Danio rerio. The experiment in a line: Decrease in VEGFR2 gene expression in adult zebrafish tail fin at 500 nM up to 2 days by in-situ hybridization assay.
For experiment [18], the target named is Vascular endothelial growth factor receptor 2 (Danio rerio) (UniProt Q5GIT4). The experiment is described as follows: Inhibition of VEGFR2-mediated regenerative angiogenesis in wild type adult zebrafish tail fin vessel assessed as vascularization of newly generated tissues at 100 nM measured on day 3 post treatment by angiography. It counts as tissue-based. Details: scale not given: the % may be the effect or the level left. A digest of the protocol:
(§4)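 Fins of wild-type or mutant adults cut at mid-fin level, then kept 3 dpa in fish water or 100 nM PTK787 at 31-33 °C. Perfusion shown by intracardiac injection of fluorescent lectin or 70-kDa dextran (5 mg ml-1 in Danieau's, pH 7.6). Tissue regrowth and vessel regeneration measured for each fish and given as percentage of vascularization; ANOVA with Tukey tests.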

Experiment [19] shares this target. The experiment is described as follows: Inhibition of VEGFR2-mediated regenerative angiogenesis in PLCgamma1y10 gene-deficient adult zebrafish tail fin vessel assessed as vascularization of newly generated tissues at 100 nM measured on day 3 post treatment by angiography. It counts as tissue-based. On the set-up: scale not given: the % may be the effect or the level left. A digest of the protocol:
as §4

Experiment [20] is filed under the species Danio rerio. The experiment in a line: Effect on ephrinB2a mRNA expression in adult zebrafish tail fin at 500 nM treated for 3 days measured on day 5 following drug washout by real-time PCR analysis. (In general: Quantitative PCR measures a nucleic acid by following its amplification.)
For experiment [21], the species on record is Danio rerio. The experiment in a line: Decrease in VEGFR2 gene expression in adult zebrafish tail fin at 500 nM treated for 3 days measured on day 5 following drug washout by real-time PCR analysis.
The species entered for experiment [22] is Danio rerio. The experiment is described as follows: Effect on semaphorin3aa mRNA expression in adult zebrafish tail fin at 500 nM treated for 3 days measured on day 5 following drug washout by real-time PCR analysis.
Experiment [23] concerns the target Vascular endothelial growth factor receptor 2 (Danio rerio) (UniProt Q5GIT4). The experiment is described as follows: Inhibition of VEGFR2-mediated regenerative angiogenesis in adult zebrafish tail fin assessed as reduction of plexus formation at 500 nM treated for 3 days measured after 4 days of drug washout by angiography. A digest of the protocol: as §3
Experiment [24] has the same target. The experiment in a line: Inhibition of VEGFR2-mediated regenerative angiogenesis in adult zebrafish tail fin at 500 nM treated for 3 days measured after 4 days of drug washout by angiography. A digest of the protocol:
as §3

The target is the same in experiment [25]. The experiment in a line: Inhibition of VEGFR2-mediated regenerative angiogenesis in adult zebrafish tail fin assessed as amount of tissue regeneration at 500 nM measured on day 14 post treatment by angiography. It counts as tissue-based. A digest of the protocol:
as §3

Experiment [26] has the same target. The experiment is described as follows: Inhibition of VEGFR2-mediated regenerative angiogenesis in adult zebrafish tail fin vessel harboring hypomorphic mutation in grlm145 gene assessed as vascularization of newly generated tissues at 100 nM measured on day 3 post treatment by angiography. It counts as tissue-based. On the set-up: scale not given: the % may be the effect or the level left. A digest of the protocol: as §4

The species named for experiment [27] is Danio rerio. The experiment in a line: Decrease in VEGFR2 gene expression in adult zebrafish tail fin at 500 nM after 3 days by real-time PCR analysis.
Experiment [28] deals with Vascular endothelial growth factor receptor 2 (Danio rerio) (UniProt Q5GIT4). The experiment is described as follows: Effect on VEGFR2-mediated bone tissue regeneration in adult zebrafish tail fin at 500 nM after 5 days by zns-5 staining-based immunohistochemistry. A digest of the protocol: as §2
The species entered for experiment [29] is Danio rerio. The experiment is described as follows: Decrease in FGFR1 mRNA expression in adult zebrafish tail fin at 500 nM measured on day 2 post treatment by in-situ hybridization assay.
Experiment [30] deals with Vascular endothelial growth factor receptor 2 (Danio rerio) (UniProt Q5GIT4). The experiment is described as follows: Effect on VEGFR2-mediated VEGFA mRNA expression in adult zebrafish tail fin at 500 nM treated for 3 days measured on day 5 following drug washout by real-time PCR analysis.
Experiment [31] shares this target. The experiment is described as follows: Complete inhibition of VEGFR2-mediated regenerative angiogenesis in adult zebrafish tail fin vessel at 500 nM after 3 days by microscopy. A digest of the protocol: as §1
The target is the same in experiment [32]. The experiment is described as follows: Inhibition of VEGFR2-mediated regenerative angiogenesis in clom39-positive heterozygous adult zebrafish tail fin vessel assessed as vascularization of newly generated tissues at 100 nM measured on day 3 post treatment by angiography. It counts as tissue-based. Details: scale not given: the % may be the effect or the level left. A digest of the protocol: as §4

For experiment [33], the species on record is Danio rerio. The experiment is described as follows: Decrease in VEGFR2 gene expression in adult zebrafish tail fin at 500 nM treated for 3 days measured on day 4 following drug washout by real-time PCR analysis.
Experiment [34] deals with Vascular endothelial growth factor receptor 2 (Danio rerio) (UniProt Q5GIT4). The experiment is described as follows: Inhibition of VEGFR2-mediated regenerative angiogenesis in adult zebrafish tail fin vessel at 500 to 1000 nM after 3 days by microscopy. It counts as tissue-based.

Vascular endothelial growth factor receptor 2 (Danio rerio), sequence (Q5GIT4 whole entry, the tested form may be a part): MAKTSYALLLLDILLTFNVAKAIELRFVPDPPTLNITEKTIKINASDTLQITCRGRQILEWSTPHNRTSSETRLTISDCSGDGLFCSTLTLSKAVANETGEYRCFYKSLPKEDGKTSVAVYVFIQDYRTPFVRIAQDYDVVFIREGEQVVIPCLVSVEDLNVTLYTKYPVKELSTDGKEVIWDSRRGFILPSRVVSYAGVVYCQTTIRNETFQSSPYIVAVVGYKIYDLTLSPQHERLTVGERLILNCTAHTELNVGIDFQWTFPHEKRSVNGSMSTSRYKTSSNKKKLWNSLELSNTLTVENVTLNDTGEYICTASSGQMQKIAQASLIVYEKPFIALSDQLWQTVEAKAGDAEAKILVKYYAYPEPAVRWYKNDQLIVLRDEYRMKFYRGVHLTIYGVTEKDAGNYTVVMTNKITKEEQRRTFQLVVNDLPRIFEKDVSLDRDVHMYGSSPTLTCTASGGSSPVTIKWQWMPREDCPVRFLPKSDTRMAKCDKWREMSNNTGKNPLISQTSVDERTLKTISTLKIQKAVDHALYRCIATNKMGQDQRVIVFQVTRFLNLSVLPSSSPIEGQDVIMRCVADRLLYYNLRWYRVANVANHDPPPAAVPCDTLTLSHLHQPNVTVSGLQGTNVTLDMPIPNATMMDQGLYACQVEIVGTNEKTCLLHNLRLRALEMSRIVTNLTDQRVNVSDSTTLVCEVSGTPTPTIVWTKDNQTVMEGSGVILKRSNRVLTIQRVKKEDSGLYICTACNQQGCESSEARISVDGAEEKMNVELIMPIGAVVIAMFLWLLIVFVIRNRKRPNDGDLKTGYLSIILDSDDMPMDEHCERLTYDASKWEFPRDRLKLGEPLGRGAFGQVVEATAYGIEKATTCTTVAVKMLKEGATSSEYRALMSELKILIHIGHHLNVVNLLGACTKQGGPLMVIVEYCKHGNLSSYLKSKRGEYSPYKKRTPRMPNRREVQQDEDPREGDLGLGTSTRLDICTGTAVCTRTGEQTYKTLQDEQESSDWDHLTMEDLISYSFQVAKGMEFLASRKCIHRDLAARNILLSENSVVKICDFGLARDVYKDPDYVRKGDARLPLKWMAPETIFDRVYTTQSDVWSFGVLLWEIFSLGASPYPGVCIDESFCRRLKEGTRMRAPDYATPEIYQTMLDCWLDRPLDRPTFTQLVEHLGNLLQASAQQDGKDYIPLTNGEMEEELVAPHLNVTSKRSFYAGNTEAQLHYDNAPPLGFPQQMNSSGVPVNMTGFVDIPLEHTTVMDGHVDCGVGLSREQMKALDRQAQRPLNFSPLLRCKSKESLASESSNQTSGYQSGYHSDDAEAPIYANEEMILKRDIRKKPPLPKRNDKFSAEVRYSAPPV

For `O=C(Nc1cccc(C(F)(F)F)c1)c1ccccc1NCc1ccncc1`, the inhibition result in experiment [1] was “Active”.

For `CCN(CC)CCNC(=O)c1c(C)[nH]c(/C=C2\C(=O)Nc3ccc(Cl)cc32)c1C`, the inhibition result in experiment [2] and in [3] was “Active” in each case.

On to `Clc1ccc(Nc2nnc(Cc3ccncc3)c3ccccc23)cc1`, for which the outcome (in [4]; in the experiment filed under Danio rerio [20]; in the experiment listed under Danio rerio [22]; in experiment [28]; in experiment [30]) was inactive. Also, the inhibition result in experiment [5], in experiment [7], in experiment [8], in experiment [10], in [11] and in experiment [15] was “inactive” each time. Also, the inhibition entry (in the experiment listed under Danio rerio [21]; in experiment [24]; in the experiment filed under Danio rerio [29]; in the experiment listed under Danio rerio [33]) was “inactive” throughout. Moreover, the inhibition result (in experiment [6]; in experiment [9]; in experiment [13]; in [14]; in experiment [16]; in the experiment filed under Danio rerio [17]) was “Active” in each case. The inhibition entry (in experiment [2]; in [23]; in the experiment filed under Danio rerio [27]; in [31]) was “Active” throughout. Further, the regenerated tissue length in [12] and in [25] was 800 µm throughout. Also, the Activity came out at 50% in [18], 30% in experiment [19], 30% in [26] and 50% in experiment [32].

As for `Cc1cc(C)c(/C=C2\C(=O)Nc3ccccc32)[nH]1`, the inhibition result in experiment [34] was “inactive”.
